Active and inactive are the calls of the source. The rule behind the calls is not given here.
Key:
[1] = target: 5-hydroxytryptamine receptor 2A (Homo sapiens, UniProt P28223); experiment: Induction of 5HT2A receptor mediated increase in intracellular calcium concentration in CHO cells; assay type: functional, cell-based
Procedure, shortened: (§1)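 Recombinant cell lines stably expressed the respective 5-HT2 receptor subtype. Agonist-induced rises in intracellular calcium were read with a fluorescence-based assay.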

[2] = target: T1, 5-hydroxytryptamine receptor 2C (Homo sapiens, UniProt P28335); experiment: Induction of 5HT2C receptor mediated increase in intracellular calcium concentration in HEK293 cells; assay type: functional, cell-based; procedure, shortened: as §1
T1 sequence (P28335 whole entry): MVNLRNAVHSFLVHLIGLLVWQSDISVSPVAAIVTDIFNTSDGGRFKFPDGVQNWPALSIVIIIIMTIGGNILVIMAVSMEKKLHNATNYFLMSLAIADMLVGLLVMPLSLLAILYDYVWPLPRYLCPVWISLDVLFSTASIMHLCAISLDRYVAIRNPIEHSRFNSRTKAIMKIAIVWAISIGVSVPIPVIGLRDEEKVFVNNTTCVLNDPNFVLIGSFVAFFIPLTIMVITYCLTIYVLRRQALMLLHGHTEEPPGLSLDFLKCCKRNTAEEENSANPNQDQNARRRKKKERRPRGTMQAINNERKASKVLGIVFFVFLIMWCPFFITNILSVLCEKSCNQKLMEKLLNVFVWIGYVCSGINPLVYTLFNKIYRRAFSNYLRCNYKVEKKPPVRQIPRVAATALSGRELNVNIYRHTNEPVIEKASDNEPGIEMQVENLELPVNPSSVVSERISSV

[3] = target: 5-hydroxytryptamine receptor 2B (Homo sapiens, UniProt P41595); experiment: Induction of 5HT2B receptor mediated increase in intracellular calcium concentration in CHO cells; assay type: functional, cell-based; procedure, shortened: as §1
Sequence of 5-hydroxytryptamine receptor 2B (P41595 whole entry): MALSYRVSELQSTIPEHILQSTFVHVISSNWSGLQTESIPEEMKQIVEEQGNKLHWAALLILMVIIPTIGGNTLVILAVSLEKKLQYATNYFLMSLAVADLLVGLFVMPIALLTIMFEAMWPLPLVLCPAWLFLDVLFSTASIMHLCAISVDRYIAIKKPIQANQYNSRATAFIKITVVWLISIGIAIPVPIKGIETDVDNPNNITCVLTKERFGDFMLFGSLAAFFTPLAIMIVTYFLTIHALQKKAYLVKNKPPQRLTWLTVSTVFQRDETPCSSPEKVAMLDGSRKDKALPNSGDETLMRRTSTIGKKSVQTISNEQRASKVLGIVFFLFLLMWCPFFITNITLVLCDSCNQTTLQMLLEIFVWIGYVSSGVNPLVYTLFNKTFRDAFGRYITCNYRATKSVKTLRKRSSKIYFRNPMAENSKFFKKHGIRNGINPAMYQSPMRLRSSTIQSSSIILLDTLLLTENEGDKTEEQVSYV

Rattus norvegicus [4] = experiment: Reduction in food consumption in Sprague-Dawley rat at 20 mg/kg, ip after 24 hrs; assay type: functional, organism-based; parameters: dose 20 mg/kg
Procedure, shortened: (§2)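 Male Sprague–Dawley rats, n = 10/group, were given vehicle, fenfluramine (positive control) or test compound intraperitoneally about 30 min before onset of the 12 h dark cycle. This was a 24 h acute feeding study, with food consumption recorded at 4 and 24 h.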

Rattus norvegicus [5] = experiment: Reduction in food consumption in Sprague-Dawley rat at 20 mg/kg, ip after 4 hrs; assay type: functional, organism-based; parameters: dose 20 mg/kg; procedure, shortened: as §2
Rattus norvegicus [6] = experiment: Reduction in food consumption in ip dosed Sprague-Dawley rat; assay type: functional, organism-based; procedure, shortened: as §2
[7] = Half life in rat at 1.2 mg/kg, iv; assay type: ADME, organism-based; parameters: dose 1.2 mg/kg, route intravenous; details: in vivo
[8] = Clearance in rat at 1.2 mg/kg, iv; assay type: ADME, organism-based; parameters: dose 1.2 mg/kg, route intravenous; details: in vivo
[9] = Oral bioavailability in rat at 10.6 mg/kg, po; assay type: ADME, organism-based; details: in vivo
[10] = Brain to plasma AUC ratio in rat at 1.2 mg/kg, iv; assay type: ADME, organism-based; parameters: dose 1.2 mg/kg, route intravenous; details: brain and plasma, read-out: Ratio AUC
Procedure, shortened: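 Brain exposure was taken from cortex tissue. The ratio is AUC in cortex divided by AUC in plasma, after a single intravenous dose in rat.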

Sequence of 5-hydroxytryptamine receptor 2A (P28223 whole entry): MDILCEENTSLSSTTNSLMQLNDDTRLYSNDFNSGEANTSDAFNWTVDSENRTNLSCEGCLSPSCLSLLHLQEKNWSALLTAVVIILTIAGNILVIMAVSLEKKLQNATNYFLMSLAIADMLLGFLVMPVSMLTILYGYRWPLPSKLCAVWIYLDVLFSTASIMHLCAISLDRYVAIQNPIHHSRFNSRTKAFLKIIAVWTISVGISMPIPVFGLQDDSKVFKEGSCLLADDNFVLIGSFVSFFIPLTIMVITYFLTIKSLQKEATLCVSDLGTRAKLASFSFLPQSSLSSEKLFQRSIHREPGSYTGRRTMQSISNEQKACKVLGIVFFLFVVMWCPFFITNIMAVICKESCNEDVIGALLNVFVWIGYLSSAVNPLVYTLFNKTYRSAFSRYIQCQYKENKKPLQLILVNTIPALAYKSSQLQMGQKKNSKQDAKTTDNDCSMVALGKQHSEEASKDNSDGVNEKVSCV

SMILES | EC50 [1] [nM] | EC50 [2] [nM] | EC50 [3] [nM] | also measured
FC(F)(F)c1cccc([C@H]2CC[C@H]3CNC[C@H]32)c1 | 1080 | 420 | 187 | –
Fc1ccc(F)c(-c2ccnc(N3CC[C@H]4CNC[C@H]43)n2)c1 | – | > 1000 | – | –
Clc1ccc(Cl)c(-c2ccnc(N3CC[C@H]4CNC[C@H]43)n2)c1 | – | > 1000 | – | –
C[C@H]1C[C@H]2CNC[C@H]2N1c1nccc(C(F)(F)F)n1 | 40 | 22 | 151 | –
FC(F)(F)c1ccnc(N2CC[C@@H]3CNC[C@@H]32)n1 | – | 519 | – | –
FC(F)(F)c1ccnc(N2CCC3CNCC32)n1 (racemic) | 220 | 180 | 320 | –
Clc1cccc(N2CC[C@H]3CNC[C@H]32)c1 | 416 | 503 | 59 | –
FC(F)(F)c1ccnc(N2C[C@@H]3CCN[C@@H]3C2)n1 | – | > 20000 | – | –
FC(F)(F)c1ccnc(N2CC[C@H]3CNC[C@H]32)n1 | 116 | 23 | 62 | Activity (Rattus norvegicus [4]): Active; Activity (Rattus norvegicus [5]): Active; Activity (Rattus norvegicus [6]): Dose-dependent effect; half-life [7]: 1.1 h; clearance [8]: 6.71 mL/min/kg; bioavailability [9]: 6%; Kp [10]: 14.5
Clc1ccc(Cl)c(-c2ccnc(N3C[C@@H]4CCN[C@@H]4C3)n2)c1 | – | > 20000 | – | –
FC(F)(F)c1cccc(N2CC[C@H]3CNC[C@H]32)c1 | 168 | 103 | 65 | –
C[C@@H]1C[C@H]2CNC[C@H]2N1c1nccc(C(F)(F)F)n1 | 25 | 57 | 48 | –
Fc1cccc(N2CC[C@H]3CNC[C@H]32)c1 | 1120 | 319 | 108 | –
Fc1ccc(F)c(-c2ccnc(N3C[C@@H]4CCN[C@@H]4C3)n2)c1 | – | > 20000 | – | –

— ChEMBL document CHEMBL1148668, “The identification of pyrimidine-diazabicyclo[3.3.0]octane derivatives as 5-HT2C receptor agonists” (Bioorg Med Chem Lett, 2006)
